High-throughput results: PubChem BioAssay, The Scripps Research Institute Molecular Screening Center
Most compounds without a hit are left out; they make up all but 4.7% or so of the library.
MC4R ag barr: activates human MC4R beta-arrestin recruitment | P32245 | U2OS MC4R beta-arrestin complementation, luminescence; percent of melanotan II response, DMSO zero | activation, % at 8.9 µM | actives 0.98% (n = 360,000);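 active means activation above a per-plate cutoff, the mean activation of sample wells on that plate plus 3 SD, cut at about 8% in these data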
m5-HT2A agonist: mouse HTR2A agonism via beta-arrestin recruitment. CHO-K1 mHTR2A beta-arrestin complementation, luminescence; percent of 30 µM serotonin response. AID 624169. P35363. actives 0.66% (n = 360,000). activation, % at 7.6 µM;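 active means activation above a run cutoff, the mean activation of all tested compounds plus 3 SD, cut at about 14% in these data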;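 further: 0% = plate median of compound wells and 100% = 30 µM serotonin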
FXN GAA850 act: increases GAA850 frataxin promoter reporter activity | actives 0.56% (n = 360,000) | AID 540364 | activation, % at 6 µM | HEK293 lucGAA850 FXN promoter luciferase reporter, 24 h; percent of 10 µM SAHA response;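 active means activation above the average of all compounds screened plus 3 SD, cutoff fixed separately per campaign, cut at about 7.5% in these data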;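 further: 0% = DMSO wells and 100% = 10 µM SAHA wells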
MC4R antag cAMP: human MC4R antagonism in cAMP assay | P32245 | MC4R-expressing cells, MTII-stimulated cAMP, LANCE TR-FRET | inhibition, % at 6.5 µM | actives 0.48% (n = 360,000);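 active means inhibition above its plate's cutoff, the mean of tested wells on that plate plus 3 SD, cut at about 29% in these data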;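 further: 0% = Melanotan II alone and 100% = Melanotan II plus saturating MCL0020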
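Material: human MC4R-expressing U2OS cells. Probe or stimulus: Melanotan II challenge. Dosing: 6.5 µM single dose. Times: 30-min compound, 1-h challenge, 1-h detection, room temperature. Technique: TR-FRET with Eu-cAMP and labeled anti-cAMP, 671 nm. Replication: singlicate.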
AHR act: human AHR activation. actives 2.5% (n = 320,000). P35869. AHR-responsive luciferase reporter cells, luminescence. activation, % at 5 µM; in the data active means activation above about 47%;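 further: 0% = vehicle wells and 100% = reference agonist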
Target sequence (P35869 whole entry, looked up): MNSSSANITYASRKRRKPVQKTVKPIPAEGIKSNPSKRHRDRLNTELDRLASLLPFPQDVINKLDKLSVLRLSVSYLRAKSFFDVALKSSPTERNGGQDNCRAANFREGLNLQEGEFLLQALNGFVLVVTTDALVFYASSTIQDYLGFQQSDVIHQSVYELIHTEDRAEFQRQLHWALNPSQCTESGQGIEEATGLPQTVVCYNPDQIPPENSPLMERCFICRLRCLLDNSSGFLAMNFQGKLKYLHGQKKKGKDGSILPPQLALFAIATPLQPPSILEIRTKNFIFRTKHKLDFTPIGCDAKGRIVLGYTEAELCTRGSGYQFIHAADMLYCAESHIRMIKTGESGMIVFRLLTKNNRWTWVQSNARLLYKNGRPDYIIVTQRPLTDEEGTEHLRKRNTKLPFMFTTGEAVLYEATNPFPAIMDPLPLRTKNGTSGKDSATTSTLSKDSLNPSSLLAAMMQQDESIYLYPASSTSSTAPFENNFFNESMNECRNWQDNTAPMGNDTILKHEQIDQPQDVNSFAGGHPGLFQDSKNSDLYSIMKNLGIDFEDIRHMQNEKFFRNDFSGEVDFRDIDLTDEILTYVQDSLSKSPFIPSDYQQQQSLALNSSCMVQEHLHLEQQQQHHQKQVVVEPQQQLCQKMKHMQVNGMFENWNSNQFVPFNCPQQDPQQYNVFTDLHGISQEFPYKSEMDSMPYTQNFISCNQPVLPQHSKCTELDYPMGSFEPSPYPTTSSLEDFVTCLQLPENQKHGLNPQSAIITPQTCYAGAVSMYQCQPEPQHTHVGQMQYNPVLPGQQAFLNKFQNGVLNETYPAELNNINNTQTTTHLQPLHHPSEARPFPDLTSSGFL
MC4R barr ag: human MC4R beta-arrestin agonism confirmation; shares compounds with MC4R ag barr; AID 602192; U2OS MC4R beta-arrestin recruitment, luminescence; scaled DMSO 0%, Melanotan II 100%; actives 31% (n = 2,400); activation, % at 8.9 µM;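 active means mean activation across replicates above the hit cutoff set in the earlier primary screen, cut at about 8% in these data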
MOR-DOR barr ag: activates mu-delta opioid heterodimer, MC4R agonist counter-screen; shares compounds with MC4R ag barr; U2OS PathHunter beta-arrestin, beta-gal luminescence; percent of deltorphin B response, DMSO zero; activation, % at 9.2 µM; actives 5.8% (n = 2,400); AID 602194;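 active means mean activation across replicates exceeds the hit threshold derived in the earlier primary screen, cut at about 18% in these data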;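 further: 100% = deltorphin B at 0.9 µM final and 0% = DMSO alone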
The depositor's hits bear a star.

How did Cc1c(C)n(CCc2ccccc2)c2ncnc(NN)c12 do in these assays?
MC4R ag barr: -2; m5-HT2A agonist: 5; FXN GAA850 act: 3; MC4R antag cAMP: 3; AHR act: 19

What do the screens show for `O=c1[nH]c2ccccc2nc1Cc1ccccc1`?
MC4R ag barr: -2; m5-HT2A agonist: 3; FXN GAA850 act: 0; MC4R antag cAMP: 0; AHR act: 39

How did CCOC(=O)c1c(NC(=O)Cn2nc(C(F)(F)F)cc2C)sc(C)c1C do in these assays?
MC4R ag barr: 15*; m5-HT2A agonist: 3; FXN GAA850 act: 0; MC4R antag cAMP: 1; AHR act: -1; MC4R barr ag: 6; MOR-DOR barr ag: 14

Results for CC1=NN(c2nc(N)nc(/C(C#N)=C/c3ccc([N+](=O)[O-])o3)n2)C(C)(C)C1 ?
MC4R ag barr: 37*; m5-HT2A agonist: 9; FXN GAA850 act: 5; MC4R antag cAMP: -42; MC4R barr ag: 163*; MOR-DOR barr ag: 172*

Results for N#Cc1ccc(-c2ccc(F)cc2)nc1Oc1ccccc1 ?
MC4R ag barr: 7; m5-HT2A agonist: -9; FXN GAA850 act: 0; MC4R antag cAMP: -2; AHR act: 2

What do the screens show for `COc1ccc(C)cc1NCc1cc(=O)oc2cc(-c3ccccc3)c(O)cc12`?
MC4R ag barr: 13*; m5-HT2A agonist: -7; FXN GAA850 act: 5; MC4R antag cAMP: 7; AHR act: 49*; MC4R barr ag: 2; MOR-DOR barr ag: 4

How did Cc1ccc2nc(NC(=O)c3cc(-c4ccco4)nc4ccccc34)sc2c1 do in these assays?
MC4R ag barr: 23*; m5-HT2A agonist: 1; FXN GAA850 act: 4; MC4R antag cAMP: 3; AHR act: 20; MC4R barr ag: 13*; MOR-DOR barr ag: 3

What do the screens show for `CCN1CCN(C(=O)C(Cc2ccccc2)NC(=O)c2ccc(Cl)c(S(=O)(=O)N(C)C)c2)CC1` (stereo not given)?
MC4R ag barr: -1; m5-HT2A agonist: -8; FXN GAA850 act: 1; MC4R antag cAMP: -1; AHR act: 1

How did CC1(C)CC(=O)C=C(c2n[nH]nc2C2CC2)C1 do in these assays?
MC4R ag barr: 2; m5-HT2A agonist: 3; FXN GAA850 act: -1; MC4R antag cAMP: -2

What do the screens show for `Cc1[nH]c2ccccc2c1C(=O)CSc1ccc(Cl)cc1`?
MC4R ag barr: 12*; m5-HT2A agonist: -1; FXN GAA850 act: 4; MC4R antag cAMP: -11; AHR act: 4; MC4R barr ag: 3; MOR-DOR barr ag: 6

Results for Cc1nc2ccc3nc(NC(=O)c4ccc5c(c4)OCCO5)sc3c2s1 ?
MC4R ag barr: -1; m5-HT2A agonist: -1; FXN GAA850 act: 2; MC4R antag cAMP: 12; AHR act: -3

How did Cc1nc(-c2ccc(S(=O)(=O)NCC3CCN(C(=O)OC(C)(C)C)CC3)s2)cs1 do in these assays?
MC4R ag barr: 1; m5-HT2A agonist: 0; FXN GAA850 act: 3; MC4R antag cAMP: 3; AHR act: 2

Results for Clc1ccc(-c2ccc(-c3nn4c(-c5ccco5)nnc4s3)o2)cc1 ?
MC4R ag barr: 7; m5-HT2A agonist: 7; FXN GAA850 act: 1; MC4R antag cAMP: 13; AHR act: -1

Results for CNC(=S)N/N=C1\CC(c2ccccc2)Oc2ccccc21 (stereo not given) ?
MC4R ag barr: -2; m5-HT2A agonist: -4; FXN GAA850 act: 0; MC4R antag cAMP: 6; AHR act: 4

Results for O=C(N/N=C/c1ccc(O)cc1)c1cncc(Br)c1 ?
MC4R ag barr: 0; m5-HT2A agonist: -5; FXN GAA850 act: 3; MC4R antag cAMP: 0; AHR act: 19

Results for Cc1csc2nc(O)c(C(=O)NCCC3=CCCCC3)c(=O)n12 ?
MC4R ag barr: 14*; m5-HT2A agonist: 2; FXN GAA850 act: 0; MC4R antag cAMP: -4; AHR act: 2; MC4R barr ag: -1; MOR-DOR barr ag: 3

Results for Cc1ccc(C(C)C)c(OCc2ccc(C(=O)N/N=C/c3ccc(O)c(O)c3)cc2)c1 ?
MC4R ag barr: 20*; m5-HT2A agonist: 1; FXN GAA850 act: -5; MC4R antag cAMP: 18; AHR act: -8; MC4R barr ag: 9.0*; MOR-DOR barr ag: 6

What do the screens show for `Cc1nn(-c2ccccc2)c2sc(C(=O)NNC(=O)COc3cccc4ccccc34)cc12`?
MC4R ag barr: 25*; m5-HT2A agonist: 1; FXN GAA850 act: -2; MC4R antag cAMP: 4; AHR act: 34; MC4R barr ag: 6; MOR-DOR barr ag: 4

How did Cc1ccccc1OCC(=O)N/N=C/C=C/c1ccccc1 do in these assays?
MC4R ag barr: 10*; m5-HT2A agonist: 1; FXN GAA850 act: 0; MC4R antag cAMP: -5; AHR act: 5; MC4R barr ag: 3; MOR-DOR barr ag: 8

Results for O=C(CSc1nc(-c2ccc(F)cc2)cc(C(F)(F)F)n1)Nc1ccc2c(c1)OCO2 ?
MC4R ag barr: 17*; m5-HT2A agonist: 3; FXN GAA850 act: 2; MC4R antag cAMP: 2; AHR act: 6; MC4R barr ag: 0; MOR-DOR barr ag: 4

What do the screens show for `FC(F)(F)c1cccnc1Oc1ccc(C2=NCCS2)cc1`?
MC4R ag barr: 42*; m5-HT2A agonist: 5; FXN GAA850 act: 3; MC4R antag cAMP: 3; AHR act: -1; MC4R barr ag: 24*; MOR-DOR barr ag: 7

How did Cc1onc(-c2ccccc2Cl)c1C(=O)N[C@@H](C)c1ccccc1 do in these assays?
MC4R ag barr: 0; m5-HT2A agonist: -2; FXN GAA850 act: 0; MC4R antag cAMP: 7; AHR act: 0

What do the screens show for `CCOC(=O)c1ccc(N=c2sc(C(=O)OC)cc(=O)n2CCCN2CCOCC2)cc1`?
MC4R ag barr: -1; m5-HT2A agonist: -3; FXN GAA850 act: 1; MC4R antag cAMP: 12; AHR act: -1

What do the screens show for `CC1(C(=O)NS(=O)(=O)c2cccc(C#N)c2)CCN1C(=O)CC1CCCCC1` (stereo not given)?
MC4R ag barr: -1; m5-HT2A agonist: -1; FXN GAA850 act: -1; MC4R antag cAMP: 0

What do the screens show for `c1ccc(-c2cc(-c3nnc4n3N=C(c3ccc5ccccc5c3)CS4)[nH]n2)cc1`?
MC4R ag barr: 32*; m5-HT2A agonist: 4; FXN GAA850 act: 1; MC4R antag cAMP: 1; AHR act: 26; MC4R barr ag: 14*; MOR-DOR barr ag: 5
